From paper PMC3378255 (ACS chemical neuroscience, 2012)
Where two headings read alike, the source gives them in different places.

What was measured:
KOR = KOR (Homo sapiens, UniProt P41145); experiment: PDSP radioligand binding assay, KOR
[1] = Plasma protein binding, human; format: in vitro ADME; conditions: for bound to both human and mouse plasma: human and mouse plasma together; for plasma protein binding (% Bound): human
[2] = test system: 44 GPCR and other molecular targets; experiment: PDSP binding assay panel of 44 GPCR and other molecular targets
Outline: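 The Psychoactive Drug Screening Program ran radioligand binding assays across 44 GPCR and other targets. Test compounds were first screened at a single 10 μM concentration. Those showing significant activity then went to Ki determination.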

[3] = test system: Fa2N-4 immortalized human hepatocytes; experiment: Hepatic toxicity; format: cell-based; conditions: in words
[4] = Plasma protein binding, mouse; format: in vitro ADME
[5] = mouse, microsomes, 1 h

Sequence of KOR (P41145 whole entry): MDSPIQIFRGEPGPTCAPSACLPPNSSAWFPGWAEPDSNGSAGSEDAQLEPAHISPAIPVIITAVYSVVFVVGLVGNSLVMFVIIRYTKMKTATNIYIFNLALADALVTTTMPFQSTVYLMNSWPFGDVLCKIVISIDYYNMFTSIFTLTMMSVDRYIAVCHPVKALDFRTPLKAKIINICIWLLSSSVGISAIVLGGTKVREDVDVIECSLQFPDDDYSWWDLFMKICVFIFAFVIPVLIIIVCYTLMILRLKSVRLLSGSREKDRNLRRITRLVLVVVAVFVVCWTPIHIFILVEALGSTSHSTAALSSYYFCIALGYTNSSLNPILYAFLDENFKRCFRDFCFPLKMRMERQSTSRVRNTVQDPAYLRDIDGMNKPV

Row | PAMPA Pe | hepatic microsome stability [5] [% remaining] | PAMPA Pe (pH 7.4) [cm/s] | Structure (SMILES) | Ki (KOR) [nM] | bound to both human and mouse plasma [1] | plasma protein binding (% Bound) ([1]; 1µM) | plasma protein binding (% Bound) ([1]; 10µM) | affinity across the PDSP assay panel ([2]; in words, concentrations up to 10,000 nM) | toxicity toward human hepatocytes [3] | plasma protein binding (% Bound) ([4]; 1µM) | plasma protein binding (% Bound) ([4]; 10µM) | Ki ([2]; read-out: Ki values for 11 non-opioid targets, weak binding affinity, PDSP panel) [nM]
1 |  |  |  | O=C(c1ccccn1)N(Cc1cccs1)C1(C(=O)NC2CCCCC2)CCCCC1 [1{1}, N-(1-(Cyclohexylcarbamoyl)cyclohexyl)-N-(thiophen-2-ylmethyl)picolinamide] | 0.6 | 90–99% | 99.59 | 99.07 | affinity only for the opioid receptors | significant toxicity | 94.05 | 90.70 | 
2 |  |  |  | Clc1ccc(CSc2nnc(-c3ccccn3)n2Cc2ccco2)cc1Cl [2{8}] |  | 90–99% | 99.75 | 99.80 |  |  | 99.80 | 99.64 | 1000 to 10000
3 | 1710–1940 ×10^−6 cm/s |  |  | Cc1ccc(S(=O)(=O)NCc2ccc(C(=O)NCCN(Cc3ccccc3)C(C)C)cc2)cc1 [3{1}, N-(2-(Benzyl(isopropyl)amino)ethyl)-4-((4-methylphenylsulfonamido)methyl)benzamide] |  | 90–99% | 99.67 | 99.73 |  |  | 98.90 | 98.92 | 
4 | 2.7e-05 cm/s | 7.3 | 0.000757 | COc1ccc(N2CCN(CCCNC(=O)Cn3c(=O)c4cccn4c4c(C)ccnc43)CC2)cc1 [4{13}, N-(3-(4-(4-Methoxyphenyl)piperazin-1-yl)propyl)-2-(1-methyl-6-oxopyrido[2,3-e]pyrrolo[1,2-a]pyrazin-5(6H)-yl)acetamide] |  | 80–94% | 93.96 | 88.54 |  |  | 88.46 | 80.07 | 
